From ChEMBL document CHEMBL1124174, “Substituted benzamides. 1. Potential nondopaminergic antagonists of chemotherapy-induced nausea and emesis” (J Med Chem, 1988) come the findings set out here.

Test [1] has as its system Mustela putorius furo. Put plainly: In vivo antagonism of cisplatin-induced emesis in ferret measured as percentage protection for twice the dose of 3 mg/kg and in 3 ferrets. In kind it is functional. In a few lines: (§1)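 Nonfasted castrated male Fitch ferrets (1–1.5 kg) had jugular catheters implanted ≥48 h earlier under anesthesia. Compounds or saline were given iv twice, 5 min before and 90 min after cisplatin (12 mg/kg iv; 12 mg/mL in warm 0.9% saline). Emesis was observed up to 4 h; events within 1 min counted as one episode. Results were given as mean emetic episodes and % protection versus a pooled historical/concurrent control. t test versus saline.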

In test [2] the target is D(2) dopamine receptor (Rattus norvegicus) (UniProt P61169). Description: In vivo antagonism activity against D2 receptor was measured as stereotypy in rat when administered subcutaneously. In kind it is functional, organism-based. In a few lines:
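Male Long Evans rats (275 g) were dosed sc in dilute aqueous HCl (pH 4.5-5.5) 30 min before apomorphine (1 mg/kg sc).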

The test system of test [3] is Mustela putorius furo. Put plainly: In vivo antagonism of cisplatin-induced emesis in ferret measured as emetic episodes, twice the dose of 3 mg/kg and in 3 ferrets. In kind it is functional. A digest of the protocol:
as §1

Test [4] addresses D(2) dopamine receptor (Canis lupus familiaris) (UniProt Q9GJU1). Description: In vivo antagonism activity against dopamine D2 receptor was measured as emesis in dog when administered subcutaneously. The test is classed as functional, organism-based.
Test [5] addresses D(2) dopamine receptor (Rattus norvegicus) (UniProt P61169). Put plainly: In vivo antagonistic activity against dopamine D2 receptor was measured as catalepsy in rat when administered subcutaneously. The test is classed as functional, organism-based. In a few lines:
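Male Long Evans rats (275 g) received graded sc doses in dilute aqueous HCl (pH 4.5-5.5). They were observed 180 min for catalepsy, scored when the animal stayed stationary ≥15 s on a four-cork template.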

In the next test the target is D(2) dopamine receptor (Rattus norvegicus, UniProt P61169). Put plainly: In vitro antagonistic activity against Dopamine receptor D2 was evaluated for the inhibition of [3H]spiperone binding. In a few lines:
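Rat striatal membranes were prepared by differential centrifugation in 50 mM Tris pH 7.4 at 4 °C. Membrane protein (10 mg) was incubated 15 min at 37 °C with 0.1 nM [3H]spiperone and varying competitor concentrations. Buffer: 50 mM Tris HCl pH 7.5, 0.1% ascorbic acid, pargyline, 120 mM NaCl, 5 mM KCl, 2 mM CaCl2, 1 mM MgCl2. (+)-Butaclamol defined nonspecific binding. Bound ligand was collected by filtration and scintillation counted. IC50 by log-logit regression.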

The structures appear in SMILES notation.

Chain of D(2) dopamine receptor (Rattus norvegicus) (P61169 whole entry): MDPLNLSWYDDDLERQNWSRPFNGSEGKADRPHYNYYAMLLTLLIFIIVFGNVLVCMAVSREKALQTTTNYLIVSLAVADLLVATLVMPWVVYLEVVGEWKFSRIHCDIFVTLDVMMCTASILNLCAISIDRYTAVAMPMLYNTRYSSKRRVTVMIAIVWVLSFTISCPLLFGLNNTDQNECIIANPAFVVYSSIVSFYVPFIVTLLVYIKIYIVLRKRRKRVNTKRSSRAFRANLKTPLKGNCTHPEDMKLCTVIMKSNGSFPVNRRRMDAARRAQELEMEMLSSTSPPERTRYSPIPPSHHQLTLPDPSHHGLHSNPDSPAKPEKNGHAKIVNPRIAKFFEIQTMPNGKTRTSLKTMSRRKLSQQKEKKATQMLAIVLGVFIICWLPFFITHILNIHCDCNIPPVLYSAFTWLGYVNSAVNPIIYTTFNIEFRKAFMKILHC
Chain of D(2) dopamine receptor (P61169 whole entry): as above
Chain of D(2) dopamine receptor (Canis lupus familiaris) (Q9GJU1 whole entry): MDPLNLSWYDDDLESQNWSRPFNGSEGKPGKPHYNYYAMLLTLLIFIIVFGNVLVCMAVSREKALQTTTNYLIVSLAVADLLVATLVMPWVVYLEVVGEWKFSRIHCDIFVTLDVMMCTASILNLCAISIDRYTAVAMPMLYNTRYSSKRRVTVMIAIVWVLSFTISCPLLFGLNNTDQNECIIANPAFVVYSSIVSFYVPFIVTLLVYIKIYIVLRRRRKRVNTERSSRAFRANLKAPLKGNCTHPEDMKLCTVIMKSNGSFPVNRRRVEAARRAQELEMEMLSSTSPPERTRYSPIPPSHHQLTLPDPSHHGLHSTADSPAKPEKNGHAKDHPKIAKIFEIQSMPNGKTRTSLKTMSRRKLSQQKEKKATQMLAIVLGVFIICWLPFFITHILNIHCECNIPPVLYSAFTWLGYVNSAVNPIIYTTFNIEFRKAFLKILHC

One may read the ED50 as the dose at which the effect has come halfway, by size or by number of responders. One may read the IC50 as the concentration at which inhibition is half-maximal. The molecule `CCN(CC)CCNC(=O)c1cc(Cl)c(N)cc1OCC(O)CO` (configuration not stated) yielded a Protection in the test on Mustela putorius furo [1] of 10%. Further, the ED50 in test [2] is above 40 mg/kg; in test [4], above 3 mg/kg; in test [5], above 40 mg/kg. The Emetic episodes in the test on Mustela putorius furo [3] is reported as 6.3. The same molecule displayed a concentration for half-maximal inhibition (IC50) on D(2) dopamine receptor above 1000 nM.

`CCN(CC)CCNC(=O)c1cc(Cl)c(N)cc1OC(C)C(C)O` (stereo in doubt; 8h): the ED50 in test [2] is above 40 mg/kg; in test [4], above 3 mg/kg; in test [5] it was above 40 mg/kg.

For the molecule `CCN(CC)CCNC(=O)c1cc(Cl)c(N)cc1OCC1CCCO1` (configuration not stated), the Protection with Mustela putorius furo [1] is 54%. Also, the median effective dose (ED50) in test [2] was above 40 mg/kg; in test [4], above 3 mg/kg; in test [5], above 40 mg/kg. The same molecule displayed an Emetic episodes in the test with Mustela putorius furo [3] of 3.3. The molecule also came in with a concentration for half-maximal inhibition (IC50) on D(2) dopamine receptor above 1000 nM.

In turn, `CCN(CC)CCN(C)C(=O)c1cc(Cl)c(N)cc1O.Cl` returned a Protection in the test with Mustela putorius furo [1] of 30%. Moreover, the ED50 is above 40 mg/kg in test [2], above 3 mg/kg in test [4] and above 40 mg/kg in test [5]. The molecule further showed an Emetic episodes with Mustela putorius furo [3] of 5. The molecule further gave an IC50 on D(2) dopamine receptor above 1000 nM.

The molecule `CCN(CC)CCN(C)C(=O)c1cc(Cl)c(N)cc1OC` returned a Protection in the test with Mustela putorius furo [1] of 0%. Also, the ED50 in test [2] was above 40 mg/kg; in test [4], above 3 mg/kg; in test [5], above 40 mg/kg. The molecule also came in with an Emetic episodes in the test on Mustela putorius furo [3] of 8.7. For the same molecule, the IC50 on D(2) dopamine receptor is above 1000 nM.

The molecule `C=CCN1CCCC1CNC(=O)c1cc2nn[nH]c2cc1OC(C)C(C)=O` (configuration not stated) returned a Protection in the test on Mustela putorius furo [1] of 21%. The ED50 in test [2] was above 40 mg/kg; in test [4] it was above 3 mg/kg; in test [5] it was above 40 mg/kg. In the test on Mustela putorius furo [3], this molecule registered an Emetic episodes of 5.7. On D(2) dopamine receptor, this molecule yielded an IC50 above 1000 nM.

`C=CCN1CCCC1CNC(=O)c1cc2[nH]nnc2cc1OC` (configuration not stated) [ALIZAPRIDE]: the IC50 at D(2) dopamine receptor was found to be 200 nM.

In turn, `CCN(CC)CCNC(=O)c1cc(Cl)c(N)cc1OCC1CO1` (configuration not stated) showed a Protection in the test with Mustela putorius furo [1] of 44%. Further, the ED50 in test [2] was above 40 mg/kg; in test [4], above 3 mg/kg; in test [5], above 40 mg/kg. This molecule also gave an Emetic episodes in the test with Mustela putorius furo [3] of 4.7. Moreover, the IC50 on D(2) dopamine receptor is above 1000 nM.

Turning to `CCN(CC)CCNC(=O)c1cc(Cl)c(N)cc1OCc1ccccc1`, the ED50 in test [2] is above 40 mg/kg; in test [4], above 1 mg/kg; in test [5], above 40 mg/kg. For the same molecule, the IC50 on D(2) dopamine receptor is above 1000 nM.

`CCN(CC)CCNC(=O)c1cc(Cl)c(N)cc1OC(C)C(C)O` (stereo in doubt; 8g,h): the ED50 in test [2] and in test [5] was above 40 mg/kg throughout.

On to `CCN1CCCCCOc2cc(N)c(Cl)cc2C(=O)NCCC1`, for which, in the test on Mustela putorius furo [1], the Protection is reported as 67%. The values for the ED50 in test [2], in test [4] and in test [5] were 10 mg/kg, above 3 mg/kg and above 40 mg/kg, respectively. The molecule further came in with an Emetic episodes in the test with Mustela putorius furo [3] of 2.3. In addition, at D(2) dopamine receptor, the IC50 stood at 7.7 nM.

Consider `CCN(CC)CCNC(=O)c1cc(Cl)c(N)cc1OC[C@@H](C)O` (stereo in doubt; 8e), for which the values for the ED50 in test [2], in test [4] and in test [5] were above 40 mg/kg, above 3 mg/kg and above 40 mg/kg, respectively.

On to `CCN(CC)CCNC(=O)c1cc(Cl)c(N)cc1OC[C@@H](C)O` (stereo in doubt; 8f), for which the figures for the ED50 in test [2], in test [4] and in test [5] were above 40 mg/kg, above 3 mg/kg and above 40 mg/kg, respectively.

In the case of `C=CCN1CCCC1CNC(=O)c1cc2[nH]nnc2cc1O` (configuration not stated), the IC50 on D(2) dopamine receptor was above 1000 nM.

In the test on Mustela putorius furo [1], `CCN1CCCNC(=O)c2cc(Cl)c(N)cc2OCCOCC1` yielded a Protection of 0%. Moreover, in the test with Mustela putorius furo [3], the Emetic episodes was 11.7. The values for the ED50 in test [4] and in test [5] were above 3 mg/kg and above 40 mg/kg, respectively. Besides, the IC50 at D(2) dopamine receptor is above 1000 nM.

Consider `C=CCN1CCCC1CNC(=O)c1cc2nn[nH]c2cc1O` (configuration not stated), for which, in the test with Mustela putorius furo [1], the Protection is listed as 0%. The ED50 in test [2] is above 40 mg/kg; in test [4] it was above 3 mg/kg; in test [5], above 40 mg/kg. Besides, the Emetic episodes in the test with Mustela putorius furo [3] stood at 8.

For `CCN(CC)CCNC(=O)c1cc(Cl)c(N)cc1OC(C)C(C)O` (stereo in doubt; 8g), the ED50 in test [2] was above 40 mg/kg; in test [4], above 3 mg/kg; in test [5] it was above 40 mg/kg.
